MEKK2mut PB1 HTS – signal of MEK5 binding to mutant human MEKK2 PB1 domain. bead flow cytometry, Alexa488-MEK5 binding to MEKK2 mutant. percent response, % at 10 µM. 290,000 tested, 0.35% active; in the data active = percent response above about 24%, passing the limit was not always enough
MEKK2 WT-MEK5 – raises or lowers MEK5 binding to wildtype human MEKK2 PB1 domain; Q9Y2U5; 290,000 tested, 1.1% active; binding response (% of control), % at 10 µM; AID 1531; bead flow cytometry, Alexa488-MEK5 binding to MEKK2 WT; actives lie on both sides; in the data active = binding response below about 67% or above about 130%
MEKK3 PB1 HTS – raises or lowers MEK5 binding to the human MEKK3 PB1 domain; 290,000 tested, 1.4% active; Q99759; binding response (% of control), % at 10 µM; bead-based flow cytometry, Alexa488-MEK5 binding to MEKK3; actives lie on both sides; 0 = blocked by unlabeled MEK5, 100 = vehicle;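 active = binding response more than 3 SD above or below the average of its plate-row segment, actives on both sides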;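 also: Alexa488 bead fluorescence after subtracting the streptavidin-only scavenger bead signal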
Target sequence (Q99759 whole entry, looked up, the tested form may be a part): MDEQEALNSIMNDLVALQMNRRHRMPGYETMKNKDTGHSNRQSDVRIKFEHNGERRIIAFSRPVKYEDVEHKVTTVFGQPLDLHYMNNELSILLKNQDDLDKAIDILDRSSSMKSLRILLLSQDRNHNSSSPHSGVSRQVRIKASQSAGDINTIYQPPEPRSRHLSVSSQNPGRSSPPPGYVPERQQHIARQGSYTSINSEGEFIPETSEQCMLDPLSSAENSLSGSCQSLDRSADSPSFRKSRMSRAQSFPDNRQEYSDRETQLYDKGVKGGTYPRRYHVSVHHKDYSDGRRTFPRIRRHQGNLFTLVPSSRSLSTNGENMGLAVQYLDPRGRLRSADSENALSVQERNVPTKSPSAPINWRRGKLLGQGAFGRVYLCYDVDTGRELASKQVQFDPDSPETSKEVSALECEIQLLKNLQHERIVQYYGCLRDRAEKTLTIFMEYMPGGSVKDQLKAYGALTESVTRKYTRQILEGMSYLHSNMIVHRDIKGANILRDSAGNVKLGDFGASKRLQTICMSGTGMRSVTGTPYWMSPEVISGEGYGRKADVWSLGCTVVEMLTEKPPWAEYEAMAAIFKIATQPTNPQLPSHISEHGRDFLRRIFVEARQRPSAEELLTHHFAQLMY
Lipid droplet – hepatic lipid droplet formation modulation | inhibition, % at 6.5 µM | AML12 mouse hepatocytes, oleate lipid droplets, BODIPY imaging | 240,000 tested, 0.4% active | AID 1656;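 active = lipid droplet intensity inhibited by at least 50%, with more than 500 cells counted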
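Assay system: AML12 mouse liver cells | Compound dosing: One dose, 6.5 µM compound | Read-out basis: Droplet intensity reduction, % inhibition | Measured by: Fluorescence imaging, 20x objective, two fields per well | Schedule: Overnight treatment with compound plus oleate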
Lipid drop inh – hepatic lipid droplet formation inhibition, confirmed; shares compounds with Lipid droplet; AML12 mouse hepatocytes, BODIPY lipid droplet imaging; droplets induced with 100 µM oleic acid; inhibition, % at 5.2 µM; 870 tested, 65% active; AID 463183;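 active = inhibition of lipid droplet metric at least 50%, with more than 300 cells in each of four replicates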;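 also: plate controls were DMSO with oleic acid for no effect and 5 µM Triacsin-C for full effect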
AML12 tox img – AML12 hepatocyte cytotoxicity (counter-screen). AID 463200. shares compounds with Lipid droplet. AML12 mouse hepatocytes, DAPI nuclear morphology cytotoxicity imaging; hits give high values; cells fed 100 µM oleate overnight. z-score at 5 µM. 870 tested, 3% active; in the data active = z-score above about 6.3;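 also: compound exposure lasted overnight at 37 °C before fixation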
AML12 tox ATP – confirmation of cytotoxicity in AML12 mouse hepatocytes. AID 463219. cytotoxicity, % at 50 µM. AML12 mouse hepatocyte viability, ATP luminescence; cells loaded with 100 µM oleic acid. shares compounds with Lipid droplet. 530 tested, under 10 active;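 active = cytotoxicity above 50% in each of four replicates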;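 also: compound exposure lasted overnight at 37 °C before the ATP read; 0% = DMSO-treated cells and 100% = wells with no cells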
* marks the source's active call; other numbers are inactive results; . = no result given. Sampled rows, rich in hits. Any-hit rate of the full collection: about 2.6%.

SMILES | MEKK2mut PB1 HTS | MEKK2 WT-MEK5 | MEKK3 PB1 HTS | Lipid droplet | Lipid drop inh | AML12 tox img | AML12 tox ATP
CCOc1ccc(CCNC(=O)Cn2nc(C)n3cccc3c2=O)cc1OCC | 3.0 | 100.0 | 98.0 | 78.9* | 103.8* | -0.0837 | 17.4
CCCSc1nc(C)cc(C)c1S(C)(=O)=O | -5.0 | 95.0 | 103.0 | -8.6 | . | . | .
COc1ccc(C(C)=O)cc1CSc1nnc(Nc2ccc(C)cc2C)s1 | 16.0 | 121.0 | 101.0 | 90.2* | 7.9 | -0.399 | .
CCOc1ccc(CN(C)C(=O)NNC(=O)c2ccc(C)cc2)cc1OC | -4.0 | 100.0 | 99.0 | 87.7* | 79.6* | -1.46 | 8.1
CCN1CC(CCN2CCOCC2)C(c2ccccc2)(c2ccccc2)C1=O (configuration not stated) | 3.0 | 109.0 | 104.0 | . | . | . | .
CCOc1ccc(CN(C)C(=O)CNC(=O)c2ccc(Br)o2)cc1OC | 5.0 | 103.0 | 104.0 | 80.1* | 84.8* | 0.708 | 13.1
Cc1ccccc1/C=N/Nc1nc2ccccc2[nH]1 | -13.0 | 104.0 | 99.0 | -3.0 | . | . | .
CN(C1=C(NC(=O)c2ccc(Cl)cc2)C(=O)c2ccccc2C1=O)c1ccccc1 | -10.0 | 90.0 | 98.0 | 68.8* | 90.6* | -0.926 | .
Cc1ccc(C2=NC3(CCCCC3)N=C2SCC(=O)Nc2ccc3c(c2)OCCO3)cc1 | -4.0 | 100.0 | 100.0 | 54.2* | 70.1* | -0.268 | -9.0
Cc1ccc(C(=O)NCCc2nnc3ccc(SCC(=O)Nc4ccccc4C)nn23)cc1 | 5.0 | 112.0 | 109.0 | 6.9 | . | . | .
COc1cc(OC)c(N(C)S(=O)(=O)c2cccc(C(=O)OCC(=O)c3c[nH]c4ccccc34)c2)cc1Cl | 1.0 | 99.0 | 95.0 | -58.8 | . | . | .
CC(C)COc1cccc(-c2cc(C(=O)Nc3ccon3)c3ccccc3n2)c1 | -8.0 | 93.0 | 102.0 | 50.4* | 80.5* | 0.0251 | -9.8
CCN(CC)CCN(C(=O)c1ccc2ncsc2c1)c1nc2cc3c(cc2s1)OCO3 | 8.0 | 116.0 | 101.0 | 7.2 | . | . | .
C[N+]1=C(/C=C/Nc2ccccc2Cl)C(C)(C)c2ccccc21 | 5.0 | 105.0 | 108.0 | -27.1 | . | . | .
COC(=O)c1[nH]c2ccccc2c1Sc1ccccc1 | 10.0 | 104.0 | 110.0 | -7.7 | . | . | .
CCOC(=O)c1ccc(NC(=O)COc2ccc(S(=O)(=O)NC(C)(C)C)cc2)cc1 | 17.0 | 101.0 | 107.0 | 95.9* | 107.5* | -0.0232 | 3.4
O=[N+]([O-])c1sccc1CS(=O)(=O)c1ccccc1 | -4.0 | 97.0 | 98.0 | 70.6* | 28.9 | -0.144 | .
COC(=O)c1cc(-c2ccc(OC)cc2)n[nH]1 | -2.0 | 99.0 | 98.0 | -4.5 | . | . | .
CC(C)(C)NC(=O)CSc1nc2ccc(Nc3nc(N4CCOCC4)nc(N4CCOCC4)n3)cc2s1 | 3.0 | 107.0 | 109.0 | 53.1* | 89.0* | 0.588 | -2.1
COc1ccc(OC)c(CCNC(=O)C(C)n2nc(C)c3c(C)n(-c4ccc(C)cc4)nc3c2=O)c1 (configuration not stated) | 9.0 | 102.0 | 103.0 | 60.3* | 99.3* | -0.0521 | 22.5
Nc1c(Cl)ncnc1NCC(O)CO (configuration not stated) | 1.0 | 101.0 | 101.0 | -8.3 | . | . | .
O=C(CCC(=O)Nc1ccc(Br)cc1)N/N=C/c1ccccc1F | 6.0 | 100.0 | 101.0 | 9.9 | . | . | .
CC1CCN(S(=O)(=O)N2CCC(C(=O)NCCN3CCOCC3)CC2)CC1 | -13.0 | 83.0 | 77.0 | -0.7 | . | . | .
CC(C)Oc1ccc(C(=O)Nc2ccc(N3CCN(C(=O)c4ccco4)CC3)cc2)cc1 | 1.0 | 106.0 | 104.0 | 68.9* | 57.5 | -0.235 | -4.3
CCOc1cc(/C=N/NC(N)=O)cc(Br)c1OCC(=O)Nc1cccc2ccccc12 | 14.0 | 111.0 | 114.0 | 7.9 | . | . | .
SMILES | MEKK2mut PB1 HTS | MEKK2 WT-MEK5 | MEKK3 PB1 HTS | Lipid droplet | Lipid drop inh | AML12 tox img | AML12 tox ATP
CN(C)/C=N/n1cnc2ccccc2c1=O | -17.0 | 93.0 | 91.0 | 61.1* | -23.7 | -0.364 | .
COc1ccc(CCNC(=O)CC(c2ccccc2)c2cc(C)ccc2O)cc1OC (configuration not stated) | 3.0 | 104.0 | 106.0 | 53.4* | 30.0 | 0.953 | .
O=C(Cn1nc(-c2cccc(Cl)c2)ccc1=O)Nc1ccc(C(=O)NC2CC2)cc1 | -9.0 | 88.0 | 97.0 | 51.7* | 87.3* | 0.00572 | 12.9
CCOc1ccc(CCNC(=O)Cn2cccc2C(=O)c2ccccc2)cc1OCC | 0.0 | 102.0 | 100.0 | 84.1* | 108.8* | 0.411 | 12.7
COc1ccc(OC)c(NC(=O)c2cc3oc4ccccc4c3cc2O)c1 | 9.0 | 101.0 | 107.0 | 108.2* | 17.9 | 0.111 | .
CCOc1ccc(CCNC(=O)CCCn2c(=O)c3cccn3c3cccnc32)cc1OCC | 3.0 | 103.0 | 99.0 | 69.2* | 88.3* | -1.02 | 4.2
Cc1cc(C)n2nc(C(=O)N/N=C/c3ccccc3Cl)nc2n1 | -16.0 | 71.0 | 65.0 | 0.6 | . | . | .
COc1ccc(-c2cc(C(F)(F)F)nc(SCCC(=O)NCc3ccccc3)n2)cc1 | 2.0 | 100.0 | 98.0 | 61.7* | -5.6 | 0.129 | .
Cc1ccc(N2C(=O)c3ccccc3NC2(C(=O)O)c2ccccc2)cc1Cl (configuration not stated) | 10.0 | 107.0 | 103.0 | 50.4* | 60.5 | 1.39 | 30.7
CCC(C)C(NC(=O)c1ccccc1NC(=O)c1ccc(OC)cc1)C(=O)NCc1ccco1 (configuration not stated) | 2.0 | 100.0 | 102.0 | 69.8* | 100.5* | -0.821 | 12.2
CCn1cc(C(=O)N(C)c2ccc(OC)cc2)c2cc(OC)c(OC)cc2c1=O | 11.0 | 105.0 | 103.0 | 68.4* | 25.4 | -0.887 | .
CCCCn1c(N)c(-c2nc3ccccc3s2)c2c([N+](=O)[O-])nn(CC)c(=O)c21 | 13.0 | 113.0 | 102.0 | 69.1* | 78.1* | -0.554 | -4.8
O=C(CCNC(=O)C1CCN(S(=O)(=O)c2ccc(F)cc2)CC1)NCCc1ccc(Cl)cc1 | 6.0 | 102.0 | 101.0 | -16.9 | . | . | .
O=C(COc1ccc(/C=N/NC(=O)C(=O)N2CCCCC2)cc1)Nc1ccccc1Cl | 3.0 | 101.0 | 101.0 | 14.4 | . | . | .
CC(=O)c1cccc(N=Nc2c(-c3ccccc3)[nH]n(-c3ccccc3)c2=O)c1 | -8.0 | 94.0 | 94.0 | 101.0* | 109.6* | -0.346 | -1.0
COc1cccc2cc(C(=O)N3CCc4ccccc43)c(=O)oc12 | 1.0 | 98.0 | 102.0 | 6.0 | . | . | .
O=C(Cn1nc(-c2nn(CC(=O)c3ccccc3)c3[n+]2CCCCC3)[n+]2c1CCCCC2)c1ccccc1 | 6.0 | 110.0 | 99.0 | 0.8 | . | . | .
CC(C)OC(=O)/C(=C/c1ccc2c(c1)c1ccccc1n2C)NC(=O)c1ccccc1 | 5.0 | 104.0 | 103.0 | 53.3* | 96.4* | -0.205 | -6.2

Screening data deposited in PubChem by several laboratories.
